{"data": "Measurements of several laboratories", "organism": "Mycobacterium tuberculosis", "effect on": "microbial growth", "note": "Compare with care: the assays were run in different laboratories."}
{"Compound": "CCCCOC(=O)Nc1cc2nc(C3CCCCC3)[nH]c2cc1N1CCCC1", "technique": "resazurin", "strain": "H37RV", "quantity": "MIC99", "value": "0.39 µg/mL"}
{"Compound": "Nc1sc2c(c1C(=O)O)CCN(C(=O)OCc1ccccc1)C2", "technique": "resazurin", "strain": "H37RV", "quantity": "MIC", "value": "> 300 µM"}
{"Compound": "[H]/N=C(/N)N[C@H]1[C@H](O)[C@@H](O)[C@H](O[C@@H]2O[C@@H](C)[C@](O)(C=O)[C@H]2O[C@@H]2O[C@@H](CO)[C@H](O)[C@@H](O)[C@@H]2NC)[C@@H](N/C(N)=N\\[H])[C@@H]1O", "technique": "disc diffusion", "strain": "ATCC25177", "concentration": "5 µg/disc", "time": "12 days", "quantity": "inhibition zone", "value": "30 mm"}
{"Compound": "Nc1sc2c(c1C(=O)NC13CC4CC(CC(C4)C1)C3)CCCC2", "technique": "resazurin", "strain": "H37RV", "quantity": "MIC", "value": "> 300 µM"}
{"Compound": "Cc1cc2nc(C(=O)O)cc(-c3ccccc3Cl)c2c(C)c1-c1ccncc1", "strain": "H37RV", "quantity": "MIC90", "value": "80 µM"}
{"Compound": "Nc1nc(-c2ccc(-c3ccccc3)cc2)nc2c1ncn2[C@@H]1O[C@H](COS(=O)(=O)NC(=O)c2ccccc2O)[C@@H](O)[C@H]1O", "strain": "H37RV", "pH": "pH 6.6", "quantity": "MIC99", "value": "25 to 50 µM"}
{"Compound": "COc1cccc2c1C(=O)c1c(O)c3c(c(O)c1C2=O)C[C@@](O)(C(C)=O)C[C@@H]3O[C@H]1C[C@H](N)[C@H](O)[C@H](C)O1", "technique": "resazurin", "strain": "H37RV", "quantity": "MIC", "value": "1.25 µM"}
{"Compound": "Cc1cccc(C)c1-c1ccnc2cc(C)c(-c3ccc(CN4CCOCC4)cc3)c(C)c12", "strain": "H37RV", "quantity": "MIC90", "value": "5 µM"}
{"Compound": "Nc1nc(-c2cccc(-c3ccccc3)c2)nc2c1ncn2[C@@H]1O[C@H](COS(=O)(=O)NC(=O)c2ccccc2O)[C@@H](O)[C@H]1O", "strain": "H37RV", "pH": "pH 6.6", "quantity": "MIC99", "value": "25 to 50 µM"}
{"Compound": "Cc1cc2nc(C(=O)N(C)C)cc(-c3ccccc3Cl)c2c(C)c1-c1ccncc1", "strain": "H37RV", "quantity": "MIC90", "value": "20 µM"}
{"Compound": "CCOC(=O)c1c(NC(=O)c2c(F)c(F)c(F)c(F)c2F)sc2c1CCN(C(=O)OC(C)(C)C)C2", "technique": "resazurin", "strain": "H37RV", "quantity": "MIC", "value": "< 100 µM"}
{"Compound": "O=C(Nc1cc2nc(C3CCCCC3)[nH]c2cc1N1CCCC1)OCc1ccccc1", "technique": "resazurin", "strain": "H37RV", "quantity": "MIC99", "value": "1.56 µg/mL"}
{"Compound": "CC(=O)[C@]1(O)Cc2c(O)c3c(c(O)c2[C@@H](O[C@H]2C[C@H](N)[C@H](O)[C@H](C)O2)C1)C(=O)c1ccccc1C3=O", "technique": "resazurin", "strain": "H37RV", "quantity": "MIC", "value": "80 µM"}
{"Compound": "CCOC(=O)c1c(NC(=O)c2c(F)c(F)c(F)c(F)c2F)sc2c1CCN(CC)C2", "technique": "resazurin", "strain": "H37RV", "quantity": "IC50", "value": "650 nM"}
{"Compound": "CO[C@H]1/C=C/O[C@@]2(C)Oc3c(C)c(O)c4c(O)c(c(/C=N/N5CCN(C)CC5)c(O)c4c3C2=O)NC(=O)/C(C)=C\\C=C\\[C@H](C)[C@H](O)[C@@H](C)[C@@H](O)[C@@H](C)[C@H](OC(C)=O)[C@@H]1C", "technique": "resazurin", "strain": "ATCC27294 H37RV", "time": "7 days", "quantity": "MIC", "value": "0.06 µg/mL"}
